TAAR1 antagonist: human TAAR1 antagonism. Q96RJ0. 1.5% of 360,000 active. CHO RD-HGA16 TAAR1, Fluo-8 calcium fluorescence, antagonist. inhibition, % at 3 µM;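 active = inhibition above a per-plate cutoff, the mean inhibition of test compounds on that plate plus 3 SD, cut at about 49% in these data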;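 note: 0% = DMSO plus EC80 beta-PEA response and 100% = DMSO alone without agonist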
Target sequence (Q96RJ0 whole entry, looked up): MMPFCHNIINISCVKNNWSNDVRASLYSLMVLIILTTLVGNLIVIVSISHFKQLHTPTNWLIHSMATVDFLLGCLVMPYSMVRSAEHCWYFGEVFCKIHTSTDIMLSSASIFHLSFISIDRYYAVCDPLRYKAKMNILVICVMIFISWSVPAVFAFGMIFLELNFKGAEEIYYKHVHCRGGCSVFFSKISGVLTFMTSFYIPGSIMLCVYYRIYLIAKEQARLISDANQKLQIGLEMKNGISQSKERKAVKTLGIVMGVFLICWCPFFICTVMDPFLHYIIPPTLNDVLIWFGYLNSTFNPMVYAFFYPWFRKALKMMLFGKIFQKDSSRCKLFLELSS
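Assay system: CHO-derived RD-HGA16 cells stably expressing human TAAR1 plus Gα16. Timing: 140 s kinetic read after compound, 140 s after agonist. Technique: kinetic Fluo-8 calcium fluorescence measurement. Measure: % inhibition of agonist calcium response.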
CHRM1 agonist: human M1 muscarinic receptor agonism; P11229; CHO-K1 hM1, Fluo-8 calcium fluorescence, agonist mode; 0% DMSO, 100% acetylcholine EC100; activation, % at 3 µM; 0.33% of 360,000 active; AID 588814;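 active = activation above the run's mean compound activation plus 3 SD, cut at about 16% in these data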;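 note: peak over basal fluorescence ratio within a 140 s kinetic read after compound addition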
TAAR1 ag: human TAAR1 agonism; Q96RJ0; CHO RD-HGA16 TAAR1, Fluo-8 calcium fluorescence; vehicle wells 0%, saturating PEA agonist 100%; activation, % at 3 µM; 0.99% of 360,000 active;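 active = activation above the mean activation of all test compounds in the run plus 3 SD, cut at about 38% in these data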
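Repeats: no replicates (n 1) | Material: CHO-derived RD-HGA16 cells with stable Gα16 and human TAAR1 | Technique: Kinetic Fluo-8 calcium fluorescence | Schedule: 17-24 h seeding, 75 min 37 °C dye, 30 min RT | Evaluation: % activation from peak over basal fluorescence ratio, DMSO-to-PEA scaled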
M1 antag: antagonists of human M1 muscarinic receptor; P11229; CHO-K1 hM1, Fluo-8 calcium fluorescence, ACh EC80 antagonist; inhibition, % at 3 µM; 1.3% of 360,000 active; AID 588852;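 active = percent inhibition above its own plate's cutoff, namely the mean of that plate's compound wells plus 3 SD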;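 note: peak over basal fluorescence ratio during 140 s after agonist addition; 0% = ACh EC80 plus DMSO and 100% = DMSO alone without agonist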
CHRM1 PAM: potentiates human M1 receptor response to acetylcholine | CHO-K1 hM1, Fluo-8 calcium fluorescence, ACh EC20; 0% = ACh EC20, 100% = maximal ACh | activation, % at 3 µM | 0.088% of 360,000 active | AID 588819; in the data active = activation above about 19%, passing the limit was not always enough
Starred values were filed as active, the others as inactive; x = no result given. A selection: hits, their analogues and other compounds. The true share with any hit is near 3.4%.

SMILES | TAAR1 antagonist | CHRM1 agonist | TAAR1 ag | M1 antag | CHRM1 PAM
CC(=O)C1=C(C)N(Cc2ccc(F)cc2)C(=S)NC1c1cccc(Cl)c1 (stereo unspecified) | 46.6 | x | 1.3 | x | x
COc1cccc(N2CCN(CC(=O)C34CC5CC(CC(C5)C3)C4)CC2)c1 | 13.2 | -4.7 | 3.7 | -4.2 | 4.2
C=CCC(NC(=O)N(C)C)(C(C)=O)C(=O)OC (stereo unspecified) | -35.8 | x | 3.5 | x | x
CC(C)[C@H](NC(=O)c1ccc(Cl)c(Cl)c1)C(=O)N1CCC[C@H]1C(=O)NCc1ccccc1 | -19.4 | x | 1.9 | x | x
CCOC(=O)N1CCN(CC(=O)N2c3ccccc3Sc3ccccc32)CC1 | -1.4 | 8.7 | 31.6 | -4.2 | 2.2
CC1CC(C)(C)OC(C[N+]2(C)CCCCC2)O1 (stereo unspecified) | -27.4 | -6.2 | 2.4 | 34.9* | -15.3
O=C1/C(=C/c2cccc(Br)c2)SC(=S)N1CCC(=O)N(CCO)c1ccccc1 | 8.6 | -2.1 | 7.2 | -9.4 | 8.4
CC(C(=O)Nc1ccc(S(=O)(=O)N2CCCC2)cc1)N1CCCC(C(N)=O)C1 (stereo unspecified) | -46.2 | -7.2 | 2.6 | 38.4* | -16.8
Cc1ccc(NC(=O)N2CCc3ccccc32)cc1C | -18.2 | -10.2 | 5.1 | -6.9 | 6.8
COC(=O)C1=C(C)N(Cc2ccccc2C(F)(F)F)C(=NCc2ccc(OC)cc2)NC1c1ccc(Cl)cc1 (stereo unspecified) | 16.9 | x | 10.2 | x | x
CCc1nc2c(OCC(N)=O)cccn2c1N(C)C(=O)C(C)C | -14.1 | -5.7 | 3.0 | -23.0 | 10.2
C=CCN1C(C(=O)OCC)CSCCS1(=O)=O (stereo unspecified) | 6.4 | x | 2.6 | x | x
O=C(c1n[nH]c2ccccc12)N1CCN(S(=O)(=O)c2ccccc2)CC1 | 11.0 | -2.2 | 3.6 | -10.2 | 7.4
CC(C)[C@@H](C(=O)N[C@@H](CCc1ccc(O)cc1)C(=O)O)N(C)C(=O)[C@H](CO)NC(=O)[C@@H](O)[C@H](N)CCCCCCCCl | -1.1 | -1.5 | 1.4 | -12.5 | 5.8
O=C(C(=O)N1CCC(CNC(=O)c2ccccc2F)CC1)c1cc2ccccc2o1 | 11.3 | x | 0.3 | x | x
O=C(COC(=O)Cc1c[nH]c2ccccc12)Nc1ccccc1 | 8.7 | -5.9 | 3.4 | -5.3 | 7.5
COc1cc(C2c3[nH]c4ccccc4c3C[C@@H]3C(=O)N(Cc4ccco4)CC(=O)N23)cc(OC)c1OC (stereo partly specified) | 53.2* | 5.0 | 30.5 | 3.1 | 7.8
Cc1cc(N2CCN(CC(C)(C)O)C[C@H]2C)ccc1N1CCN(Cc2ccccc2)[C@H](C)C1 | -14.3 | x | 2.5 | x | x
COc1ccccc1NC(=O)CN1CCN(CC(=O)Nc2ccc(OCc3ccccc3)cc2)CC1 | -4.3 | -0.5 | 6.8 | 16.1* | -12.4
Cc1cccc2sc(N(CCCN(C)C)C(=O)c3ccco3)nc12 | -5.9 | 13.7 | 9.1 | 75.6* | -16.1
O=C(CN1CCc2ccccc2C1)Nc1cccc(S(=O)(=O)N2CCCC2)c1 | -6.9 | -2.7 | 37.8* | 30.9 | -11.3
COC(=O)[C@]12C[C@H](CC(=O)N3CCOCC3)C(=O)N(Cc3ccc4c(c3)OCO4)C1=C[C@H](C(C)(C)C)O[C@@H]2C | 10.1 | x | -0.2 | x | x
CN1CCC(CC(C(=O)N2CCCC2)(c2ccccc2)c2ccccc2)C1 (stereo unspecified) | -1.7 | -8.2 | -0.1 | 60.5* | -26.7
Nc1nnc2cc(Cl)ccc2n1 | -6.5 | 8.3 | 3.5 | -16.4 | 28.0*
Cc1ccc(C(=O)NCCNc2ncc(C(F)(F)F)cc2Cl)cc1[N+](=O)[O-] | -6.1 | -11.5 | -0.6 | 46.0* | -32.4
SMILES | TAAR1 antagonist | CHRM1 agonist | TAAR1 ag | M1 antag | CHRM1 PAM
O=C1CC(N2CCN(C/C=C/c3ccccc3)CC2)C(=O)N1CCc1ccccc1 (stereo unspecified) | 24.4 | -3.2 | 15.2 | 8.8 | -25.2
Oc1ccc2ccccc2c1CN1CCN(c2ccccc2F)CC1 | -5.2 | -4.2 | 2.9 | -12.4 | 4.6
CCOC(=O)N1CCN(C(=O)C[C@H]2C[C@@]3(C(=O)OC)C(=C[C@H](C(C)(C)C)O[C@@H]3C)N(Cc3ccccc3)C2=O)CC1 | -2.7 | x | -0.6 | x | x
CC1Sc2ccc(S(=O)(=O)N3CCC(C(=O)Nc4cccc(Cl)c4)CC3)cc2NC1=O (stereo unspecified) | 48.8* | -1.7 | 3.6 | 25.2 | -7.8
CCOC(=O)c1ccc(N=C2C(=S)N(c3ccc(C(=O)OCC)cc3)C(=N)N2/N=C/c2ccccc2)cc1 | 18.7 | -5.0 | 35.9 | 99.0* | -20.9
CCCNC(=O)C1(C)CCCN(Cc2csc(-c3ccccc3)n2)C1 (stereo unspecified) | -9.0 | -8.2 | 0.4 | 0.3 | -2.6
CCN(CC)c1ccc(/C=C/c2cc(-c3ccccc3)c3ccccc3n2)cc1 | 25.6 | 18.0* | 7.8 | 36.3* | -2.0
CC(=O)c1ccc(NC(=O)Nc2cccc(Cl)c2)cc1 | 34.6 | 10.8 | 33.1 | 27.0* | -19.1
Cc1c(N2C(=O)/C(=C\C3CC=CCC3)SC2=S)c(=O)n(-c2ccccc2)n1C (stereo unspecified) | -2.1 | -8.3 | 0.3 | 62.1* | -25.9
CN(C)c1cc[n+](Cc2c(Cl)cccc2Cl)cc1 | 5.7 | -4.9 | 13.4 | 79.8* | -20.9
COc1ccc(S(=O)(=O)N2CCCCC2)cc1NC(=O)CN(Cc1ccco1)Cc1ccco1 | 63.9* | 7.1 | 17.0 | 44.0* | -20.3
O=C1N[C@@H](Cc2c[nH]c3ccccc23)COC(=O)[C@H](Cc2ccc(F)cc2)C/C=C\C[C@@H]1CC(=O)N(CCO)Cc1ccccc1 | 33.8 | -3.1 | 6.0 | 5.0 | 3.0
Cc1cc(C)cc(N(CC(=O)NCCSc2ccccn2)S(=O)(=O)c2ccccc2)c1 | 49.3* | -1.0 | 7.4 | 16.4 | 0.2
Cc1ccc2c(c1)C1(SC(C)C(=O)N1c1ccc(Cl)cc1)C(=O)N2 (stereo unspecified) | 3.1 | -12.4 | -2.2 | 25.2 | -26.5
CC(C)Oc1cc(F)ccc1-c1cc(C(=O)Nc2ccccc2)[nH]n1 | 54.2* | -5.3 | 0.1 | 2.0 | -5.2
Cc1cccc2sc(N(CCCN(C)C)C(=O)c3ccc(Cl)s3)nc12 | -18.0 | -3.3 | 11.5 | 50.9* | -18.3
CC(C)[C@@H]1Cc2[nH]n(C)c(=O)c2[C@H](c2ccc(Cl)cc2)O1 | -6.7 | x | -1.4 | x | x
CSCCC(NS(=O)(=O)Cc1ccccc1)C(=O)NNc1ccccc1 (stereo unspecified) | -23.2 | -2.2 | 1.8 | 10.0 | -5.3
Cn1ccnc1C1CCCCN1Cc1nc(-c2ccc3c(c2)OCO3)no1 (stereo unspecified) | -0.1 | -7.5 | 2.7 | 59.2* | -25.2
O=S(=O)(Nc1ccccc1)c1ccc(Oc2ncc(C(F)(F)F)cc2Cl)cc1 | 69.2* | 14.8 | 37.5* | 12.1 | -0.8
CCN=C1SC(C(=O)Nc2cccc(C(=O)O)c2)CC(=O)N1CC (stereo unspecified) | -3.3 | -3.4 | 7.8 | -1.7 | 8.9
Cc1cccc2sc(N(CCCN(C)C)C(=O)c3cc4ccccc4oc3=O)nc12 | 0.3 | -8.3 | 1.4 | 8.0 | -8.1

Assay outcomes as filed in PubChem.
